In ChEMBL document CHEMBL4270613, “Design, synthesis, biological evaluation and structure-activity relationship of sophoridine derivatives bearing pyrrole or indole scaffold as potential antitumor agents” (Eur J Med Chem, 2018):
Active and inactive are the calls of the source. The rule behind the calls is not given here.

Key:
[1] = tested on: HepG2; assay: Antiproliferative activity against human HepG2 cells after 48 hrs by MTT assay; type: functional, cell-based; details: HepG2, 48 h
How it was run: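 HepG2 exposed to compounds for 48 h; MTT readout; camptothecin positive control; IC50 calculated; mean ± SD of three independent experiments, each in triplicate.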

[2] = tested on: HepG2; assay: Antiproliferative activity against human HepG2 cells after 72 hrs by MTT assay; type: functional, cell-based; details: HepG2, 72 h
[3] = tested on: SMMC-7721; assay: Antiproliferative activity against human SMMC7721 cells after 72 hrs by MTT assay; type: functional, cell-based; details: SMMC-7721, 72 h
[4] = tested on: HeLa; assay: Antiproliferative activity against human HeLa cells after 72 hrs by MTT assay; type: functional, cell-based
[5] = tested on: CNE; assay: Antiproliferative activity against human CNE1 cells after 72 hrs by MTT assay; type: functional, cell-based
[6] = tested on: CNE-2; assay: Antiproliferative activity against human CNE2 cells after 72 hrs by MTT assay; type: functional, cell-based; details: CNE-2, 72 h
[7] = tested on: MCF7; assay: Antiproliferative activity against human MCF7 cells after 72 hrs by MTT assay; type: functional, cell-based; details: MCF7, 72 h
[8] = target: T1, DNA topoisomerase 1 (Homo sapiens) (UniProt P11387); assay: Inhibition of recombinant human topoisomerase-1 using supercoiled pBR322 DNA as substrate after 45 mins by ethidium bromide staining based gel electrophoresis method
T1 sequence (whole entry): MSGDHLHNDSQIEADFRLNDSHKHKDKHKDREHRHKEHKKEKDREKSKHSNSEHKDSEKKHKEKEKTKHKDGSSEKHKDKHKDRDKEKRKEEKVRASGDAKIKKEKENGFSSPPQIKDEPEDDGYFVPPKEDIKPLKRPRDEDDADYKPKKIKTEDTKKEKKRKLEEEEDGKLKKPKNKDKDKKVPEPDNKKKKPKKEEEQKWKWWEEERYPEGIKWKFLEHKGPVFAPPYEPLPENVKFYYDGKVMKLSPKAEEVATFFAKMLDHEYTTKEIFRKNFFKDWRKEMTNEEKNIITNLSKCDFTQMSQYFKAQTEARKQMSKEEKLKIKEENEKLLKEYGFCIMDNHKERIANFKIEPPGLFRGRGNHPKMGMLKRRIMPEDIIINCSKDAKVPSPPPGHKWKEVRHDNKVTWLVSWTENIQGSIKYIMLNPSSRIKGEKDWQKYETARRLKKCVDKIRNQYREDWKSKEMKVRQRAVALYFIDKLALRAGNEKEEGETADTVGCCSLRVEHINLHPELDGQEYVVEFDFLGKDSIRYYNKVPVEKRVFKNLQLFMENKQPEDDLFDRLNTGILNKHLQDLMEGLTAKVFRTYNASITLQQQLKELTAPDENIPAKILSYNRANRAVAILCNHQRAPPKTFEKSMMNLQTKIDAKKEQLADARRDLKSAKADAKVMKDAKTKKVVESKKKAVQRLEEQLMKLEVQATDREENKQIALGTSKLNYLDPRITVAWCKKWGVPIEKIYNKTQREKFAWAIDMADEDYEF
How it was run: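 Plasmid relaxation assay: pBR322 DNA with Topo I plus DMSO vehicle, test compound at 1000, 500, 250 or 100 µM, or CPT at 100 µM as control; DNA alone as reference lane; products resolved on gel.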

[9] = tested on: HepG2; assay: Induction of apoptosis in human HepG2 cells assessed as live cells at 0.75 uM after 24 hrs by Annexin V-FITC/propidium iodide staining based flow cytometry (reference value: 96.2%); type: functional
How it was run: (§1)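 HepG2 treated at 0, 0.75, 1.5 and 3 µM for 24 h, then Annexin V-FITC/PI dual staining and quantification by flow cytometry.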

[10] = tested on: HepG2; assay: Induction of apoptosis in human HepG2 cells assessed as early apoptotic cells at 0.75 uM after 24 hrs by Annexin V-FITC/propidium iodide staining based flow cytometry (reference value: 1%); type: functional; how it was run: as §1
[11] = tested on: HepG2; assay: Induction of apoptosis in human HepG2 cells assessed as late apoptotic cells at 0.75 uM after 24 hrs by Annexin V-FITC/propidium iodide staining based flow cytometry (reference value: 1.6%); type: functional; how it was run: as §1
[12] = tested on: HepG2; assay: Induction of apoptosis in human HepG2 cells assessed as necrotic cells at 0.75 uM after 24 hrs by Annexin V-FITC/propidium iodide staining based flow cytometry (reference value: 1.18%); type: functional; how it was run: as §1
[13] = tested on: HepG2; assay: Induction of apoptosis in human HepG2 cells assessed as live cells at 1.5 uM after 24 hrs by Annexin V-FITC/propidium iodide staining based flow cytometry (reference value: 96.2%); type: functional; how it was run: as §1
[14] = tested on: HepG2; assay: Induction of apoptosis in human HepG2 cells assessed as early apoptotic cells at 1.5 uM after 24 hrs by Annexin V-FITC/propidium iodide staining based flow cytometry (reference value: 1%); type: functional; how it was run: as §1
[15] = tested on: HepG2; assay: Induction of apoptosis in human HepG2 cells assessed as late apoptotic cells at 1.5 uM after 24 hrs by Annexin V-FITC/propidium iodide staining based flow cytometry (reference value: 1.6%); type: functional; how it was run: as §1
[16] = tested on: HepG2; assay: Induction of apoptosis in human HepG2 cells assessed as necrotic cells at 1.5 uM after 24 hrs by Annexin V-FITC/propidium iodide staining based flow cytometry (reference value: 1.18%); type: functional; how it was run: as §1
[17] = tested on: HepG2; assay: Induction of apoptosis in human HepG2 cells assessed as live cells at 3 uM after 24 hrs by Annexin V-FITC/propidium iodide staining based flow cytometry (reference value: 96.2%); type: functional; how it was run: as §1
[18] = tested on: HepG2; assay: Induction of apoptosis in human HepG2 cells assessed as early apoptotic cells at 3 uM after 24 hrs by Annexin V-FITC/propidium iodide staining based flow cytometry (reference value: 1%); type: functional; how it was run: as §1
[19] = tested on: HepG2; assay: Induction of apoptosis in human HepG2 cells assessed as late apoptotic cells at 3 uM after 24 hrs by Annexin V-FITC/propidium iodide staining based flow cytometry (reference value: 1.6%); type: functional; how it was run: as §1
[20] = tested on: HepG2; assay: Induction of apoptosis in human HepG2 cells assessed as necrotic cells at 3 uM after 24 hrs by Annexin V-FITC/propidium iodide staining based flow cytometry (reference value: 1.18%); type: functional; how it was run: as §1
[21] = tested on: HepG2; assay: Induction of apoptosis in human HepG2 cells after 24 hrs by Annexin V-FITC/propidium iodide staining based flow cytometry; type: functional, cell-based; how it was run: as §1
[22] = tested on: HepG2; assay: Upregulation of Bax protein expression in human HepG2 cells after 24 hrs by Western blot analysis; type: functional, cell-based
How it was run: (§2)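 HepG2 treated at 0, 0.75, 1.5 and 3 µM for 24 h, then western blot for Bax, Bcl-2 and cleaved caspase-3.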

[23] = tested on: HepG2; assay: Downregulation of Bcl2 protein expression in human HepG2 cells after 24 hrs by Western blot analysis; type: functional, cell-based; how it was run: as §2
[24] = tested on: HepG2; assay: Upregulation of cleaved caspase-3 protein expression in human HepG2 cells at 0.75 to 3 uM after 24 hrs by Western blot analysis; type: functional, cell-based; how it was run: as §2
[25] = tested on: HepG2; assay: Antitumor activity against human HepG2 cells xenografted in nude mouse assessed as tumor growth inhibition at 40 mg/kg for 25 days; type: functional, organism-based
How it was run: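 HepG2 xenografts were grown in nude mice and dosed at 40 mg/kg alongside a vehicle group. Tumour volume and body weight were recorded every 2 days. At the end, tumours were excised and weighed. Groups were compared with the vehicle group.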

[26] = tested on: Mus musculus; assay: Toxicity in nude mouse xenografted with human HepG2 cells assessed as change in body weight at 40 mg/kg for 25 days; type: organism-based; details: in vivo, 600 h
How it was run: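 Nude mice bearing HepG2 xenografts dosed at 40 mg/kg against vehicle; body weight and tumor volume measured every 2 days; tumors weighed at end.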

**Q.** With COc1ccc2c(c1)c(/C=C1\CC[C@@H]3[C@H]4CCCN5CCC[C@H](CN3C1=O)[C@@H]45)cn2Cc1ccc(OCc2ccccc2)cc1 as the compound, how does the IC50 [1] read?
**A.** The IC50 was 1960 nM.

**Q.** What about the IC50 [2] of the same compound?
**A.** The IC50 was 930 nM.

**Q.** And the IC50 [3]?
**A.** Its IC50 is 1320 nM.

**Q.** And the IC50 [4]?
**A.** Its IC50 is 1440 nM.

**Q.** What about the IC50 [5] of the same compound?
**A.** Its IC50 is 1890 nM.

**Q.** And the IC50 [6]?
**A.** Its IC50 is 1240 nM.

**Q.** And the IC50 [7]?
**A.** The IC50 was 940 nM.

**Q.** And the inhibition [8]?
**A.** The inhibition was “Dose-dependent effect”.

**Q.** And the Activity [9]?
**A.** Its Activity is 87.6%.

**Q.** What about the Activity [10] of the same compound?
**A.** Its Activity is 6.71%.

**Q.** What about the Activity [11] of the same compound?
**A.** Its Activity is 3.09%.

**Q.** And the Activity [12]?
**A.** Its Activity is 2.58%.

**Q.** What about the Activity [13] of the same compound?
**A.** Its Activity is 78%.

**Q.** What about the Activity [14] of the same compound?
**A.** Its Activity is 9.49%.

**Q.** And the Activity [15]?
**A.** The Activity was 11.5%.

**Q.** What about the Activity [16] of the same compound?
**A.** The Activity was 0.94%.

**Q.** What about the Activity [17] of the same compound?
**A.** The Activity was 57%.

**Q.** What about the Activity [18] of the same compound?
**A.** The Activity was 33.8%.

**Q.** And the Activity [19]?
**A.** Its Activity is 7.69%.

**Q.** What about the Activity [20] of the same compound?
**A.** The Activity was 1.52%.

**Q.** What about the Activity [21] of the same compound?
**A.** The Activity was “Dose-dependent effect”.

**Q.** What about the Activity [22] of the same compound?
**A.** The Activity was “Dose-dependent effect”.

**Q.** And the Activity [23]?
**A.** Its Activity is “Dose-dependent effect”.

**Q.** And the Activity [24]?
**A.** The Activity was “Active”.

**Q.** What about the TGI [25] of the same compound?
**A.** Its TGI is “Active”.

**Q.** What about the Activity [26] of the same compound?
**A.** The Activity was “Non-Toxic”.

**Q.** Which TGI [25] does the source give for O=C1CCC[C@@H]2[C@H]3CCCN4CCC[C@H](CN12)[C@@H]34 here?
**A.** Its TGI is “inactive”.

**Q.** With CC[C@@]1(O)C(=O)OCc2c1cc1n(c2=O)Cc2cc3ccccc3nc2-1 [CAMPTOTHECIN] as the compound, how does the IC50 [1] read?
**A.** Its IC50 is 6080 nM.

**Q.** And the IC50 [2]?
**A.** The IC50 was 1360 nM.

**Q.** What about the IC50 [3] of the same compound?
**A.** Its IC50 is 1080 nM.

**Q.** What about the IC50 [4] of the same compound?
**A.** Its IC50 is 660 nM.

**Q.** And the IC50 [5]?
**A.** Its IC50 is 340 nM.

**Q.** And the IC50 [6]?
**A.** The IC50 was 980 nM.

**Q.** And the IC50 [7]?
**A.** The IC50 was 420 nM.
